Test results published in ChEMBL document CHEMBL4007470, “Discovery of a 2'-fluoro-2'-C-methyl C-nucleotide HCV polymerase inhibitor and a phosphoramidate prodrug with favorable properties” (Bioorg Med Chem Lett, 2017).

Key:
[1] = (§1) Half life in human plasma at 2 uM by LC-MS/MS analysis; assay type: ADME, cell-free
Method in brief: (§2)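 Compound at 2 μM incubated in plasma at 37 °C for up to 4 h. Aliquots quenched with 9 volumes of acetonitrile containing internal standard, then centrifuged. Supernatant analysed by LC-MS/MS.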

[2] = Prodrug activation in human HuH7 cells infected with HCV genotype 1b assessed as ((2R,3R,4R,5S)-5-(4-aminoimidazo[1,2-f][1,2,4]triazin-7-yl)-4-fluoro-3-hydroxy-4-methyltetrahydrofuran-2-yl)methyl tetrahydrogen triphosphate level per million cells at 10 uM after 6 hrs by LC-MS/MS analysis; assay type: cell-based; details: huh-7, 6 h
Method in brief: (§3)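 HCV genotype 1b replicon Huh-7 cells (DMEM with glutaMAX, 10% heat-inactivated FBS, penicillin-streptomycin, G418) grown to confluency (0.88×10^6 cells/well), exposed continuously to prodrug at 10 μM for up to 24 h; washed in ice-cold saline, extracted into 70% methanol overnight, dried, resuspended in 1 mM ammonium phosphate pH 8.5; triphosphate quantified by LC-MS/MS; LLOQ 0.137 pmol/million cells; duplicate wells, single experiment.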

Huh-7 = experiment: Cytotoxicity against human HuH7 cells; assay type: cell-based
[3] = Prodrug activation in human HuH7 cells infected with HCV genotype 1b assessed as ((2R,3R,4R,5S)-5-(4-aminoimidazo[1,2-f][1,2,4]triazin-7-yl)-4-fluoro-3-hydroxy-4-methyltetrahydrofuran-2-yl)methyl tetrahydrogen triphosphate level per million cells at 10 uM after 24 hrs by LC-MS/MS analysis; assay type: cell-based; details: huh-7, 24 h; method in brief: as §3
[4] = Prodrug activation in human HuH7 cells infected with HCV genotype 1b assessed as ((2R,3R,4R,5S)-5-(4-aminoimidazo[1,2-f][1,2,4]triazin-7-yl)-4-fluoro-3-hydroxy-4-methyltetrahydrofuran-2-yl)methyl tetrahydrogen triphosphate level per million cells at 10 uM after 2 hrs by LC-MS/MS analysis; assay type: cell-based; details: huh-7, 2 h; method in brief: as §3
[5] = Half life in hamster intestinal S9 fractions at 2 uM by LC-MS/MS analysis; assay type: ADME, Intestine; details: cricetinae
Hepatitis C virus [6] = experiment: Antiviral activity against HCV genotype 1b infected in human HuH7 cells by luciferase reporter gene assay; assay type: functional, cell-based, Hepacivirus hominis
Method in brief: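 Luciferase-reporter genotype 1b subgenomic replicon in Huh-7 cells; EC50 is concentration giving 50% inhibition. Values are averages of at least three repeats.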

Hepatitis C virus [7] = experiment: Antiviral activity against HCV genotype 4a infected in human HuH7 cells by luciferase reporter gene assay; assay type: functional, cell-based, Hepacivirus hominis
[8] = Half life in hamster plasma at 2 uM by LC-MS/MS analysis; assay type: ADME, cell-free; details: cricetinae; method in brief: as §2
Hepatitis C virus [9] = experiment: Antiviral activity against HCV genotype 1a infected in human HuH7 cells by luciferase reporter gene assay; assay type: functional, cell-based, Hepacivirus hominis, subtype 1a
[10] = (§4) Hepatic extraction in human liver S9 fractions at 2 uM by LC-MS/MS analysis; assay type: ADME; details: liver S9 fractions, read-out: ERH
Method in brief: (§5)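 Compound at 2 μM incubated with S9 fractions at 37 °C for 90 min with NADPH and UDPGA. Quenched with aqueous acetonitrile/methanol containing internal standard and analysed by LC-MS/MS. Half-life from an exponential fit assuming first-order kinetics. Hepatic extraction predicted from half-life using the well-stirred model.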

[11] = Hepatic extraction in hamster liver S9 fractions at 2 uM by LC-MS/MS analysis; assay type: ADME; details: cricetinae; method in brief: as §5
[12] = Half life in human intestinal S9 fractions at 2 uM by LC-MS/MS analysis; assay type: ADME, Intestine; method in brief: as §5
[13] = Activity at human mitochondrial RNA polymerase assessed as incorporation rate relative to ATP; assay type: ADME
[14] = Inhibition of human RNA polymerase-2
[15] = Inhibition of human DNA polymerase-alpha
[16] = test system: RNA-directed RNA polymerase (Hepacivirus hominis), O39930 [UNDEFINED MUTATION]; experiment: Inhibition of HCV genotype 1b wild-type NS5B RNA dependent RNA polymerase S282T mutant relative to control; details: Hepatitis C virus subtype 1b
[17] = Inhibition of human DNA polymerase-gamma
DNA polymerase beta = DNA polymerase beta (Homo sapiens, UniProt P06746); experiment: Inhibition of human DNA polymerase-beta
[18] = Inhibition of HCV genotype 1b wild-type NS5B RNA dependent RNA polymerase; parameters: species or system Hepatitis C virus subtype 1b
[19] = Prodrug activation in human HuH7 cells infected with HCV genotype 1b assessed as ((2R,3R,4R,5S)-5-(4-aminopyrrolo[1,2-f][1,2,4]triazin-7-yl)-4-fluoro-3-hydroxy-4-methyltetrahydrofuran-2-yl)methyl tetrahydrogen triphosphate level per million cells at 10 uM after 2 to 24 hrs by LC-MS/MS analysis; assay type: cell-based; details: huh-7, 10 µM; method in brief: as §3
[20] = Prodrug activation in human HuH7 cells infected with HCV genotype 1b assessed as ((2R,3R,4R,5S)-5-(4-aminopyrrolo[1,2-f][1,2,4]triazin-7-yl)-4-fluoro-3-hydroxy-4-methyltetrahydrofuran-2-yl)methyl tetrahydrogen monophosphate level at 10 uM after 2 to 24 hrs by LC-MS/MS analysis; assay type: cell-based; details: huh-7, 10 µM
[21] = Prodrug activation in human HuH7 cells infected with HCV genotype 1b assessed as ((2R,3R,4R,5S)-5-(4-aminopyrrolo[1,2-f][1,2,4]triazin-7-yl)-4-fluoro-3-hydroxy-4-methyltetrahydrofuran-2-yl)methyl tetrahydrogen diphosphate level at 10 uM after 2 to 24 hrs by LC-MS/MS analysis; assay type: cell-based; details: huh-7, 10 µM
[22] = Prodrug activation in human HuH7 cells infected with HCV genotype 1b assessed as ((2R,3R,4R,5R)-5-(4-aminoimidazo[1,2-f][1,2,4]triazin-7-yl)-5-cyano-4-fluoro-3-hydroxy-4-methyltetrahydrofuran-2-yl)methyl tetrahydrogen triphosphate level per million cells at 10 uM after 24 hrs by LC-MS/MS analysis; assay type: cell-based; details: huh-7, 24 h; method in brief: as §3
[23] = Prodrug activation in human HuH7 cells infected with HCV genotype 1b assessed as ((2R,3R,4R,5R)-5-(4-aminoimidazo[1,2-f][1,2,4]triazin-7-yl)-5-cyano-4-fluoro-3-hydroxy-4-methyltetrahydrofuran-2-yl)methyl tetrahydrogen triphosphate level per million cells at 10 uM after 6 hrs by LC-MS/MS analysis; assay type: cell-based; details: huh-7, 6 h; method in brief: as §3
[24] = Prodrug activation in human HuH7 cells infected with HCV genotype 1b assessed as ((2R,3R,4R,5R)-5-(4-aminoimidazo[1,2-f][1,2,4]triazin-7-yl)-5-cyano-4-fluoro-3-hydroxy-4-methyltetrahydrofuran-2-yl)methyl tetrahydrogen triphosphate level per million cells at 10 uM after 2 hrs by LC-MS/MS analysis; assay type: cell-based; details: huh-7, 2 h; method in brief: as §3
Rattus norvegicus [25] = organism: Rattus norvegicus; experiment: Toxicity in rat assessed as vacuolization in brain treated for 28 days by histopathology; details: in vivo, 672 h
Plasma = experiment: as §1; assay type: ADME, cell-free; details: 2 µM; method in brief: as §2
Rhesus monkey = experiment: Toxicity in monkey at 30 mg/kg/day for 28 days; assay type: organism-based, Macaca mulatta; details: in vivo, 672 h
[26] = Permeability of the compound from apical to basolateral side in human Caco2 cells at 10 uM; assay type: ADME, cell-based, Caco-2; details: caco-2, 10 µM, 10 µM
Method in brief: (§6)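 Caco-2 permeability at 10 μM compound, measured in apical-to-basolateral and basolateral-to-apical directions.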

Liver = experiment: as §4; assay type: ADME; details: s9, 2 µM, 2 µM; method in brief: as §5
[27] = Permeability of the compound from basolateral to apical side in human Caco2 cells at 10 uM; assay type: ADME, cell-based, Caco-2; details: caco-2, 10 µM, 10 µM; method in brief: as §6
Rattus norvegicus [28] = experiment: Toxicity in rat at 1000 mg/kg/day for 28 days; assay type: organism-based; details: in vivo, 672 h
[29] = Prodrug activation in human HuH7 cells infected with HCV genotype 1b assessed as ((2R,3R,4R,5S)-5-(4-aminopyrrolo[1,2-f][1,2,4]triazin-7-yl)-3,4-dihydroxy-4-methyltetrahydrofuran-2-yl)methyl tetrahydrogen triphosphate formation per million cells at 10 uM after 2 hrs by LC-MS/MS analysis; assay type: cell-based; details: huh-7, 2 h
Method in brief: (§7)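 Huh-7 replicon cells grown in DMEM with 10% heat-inactivated FBS, penicillin-streptomycin and G418, plated to confluency (0.88×10^6 cells/well). Prodrug at 10 μM given as continuous incubation, sampled at 2, 6 and 24 h. Cells washed with ice-cold saline and extracted into 70% methanol overnight. Triphosphate quantified by LC-MS/MS (LLOQ 0.137 pmol/million cells). Duplicate wells, single experiment.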

[30] = Prodrug activation in human HuH7 cells infected with HCV genotype 1b assessed as ((2R,3R,4R,5S)-5-(4-aminopyrrolo[1,2-f][1,2,4]triazin-7-yl)-3,4-dihydroxy-4-methyltetrahydrofuran-2-yl)methyl tetrahydrogen triphosphate formation per million cells at 10 uM after 24 hrs by LC-MS/MS analysis; assay type: cell-based; details: huh-7, 24 h; method in brief: as §7
[31] = Prodrug activation in human HuH7 cells infected with HCV genotype 1b assessed as((2R,3R,4R,5S)-5-(4-aminopyrrolo[1,2-f][1,2,4]triazin-7-yl)-3,4-dihydroxy-4-methyltetrahydrofuran-2-yl)methyl tetrahydrogen triphosphate formation per million cells at 10 uM after 6 hrs by LC-MS/MS analysis; assay type: cell-based; details: huh-7, 6 h; method in brief: as §7
[32] = Hepatitis C virus, genotype 1b, Huh-7

## CCOC(=O)[C@H](C)NP(=O)(OC[C@H]1O[C@@H](c2cnc3c(N)ncnn23)[C@](C)(F)[C@@H]1O)Oc1ccccc1 (stereo partly drawn)
[1]
  half-life at 2 µM: 7.57 h
[2]
  Drug metabolism: 13 pmol
Huh-7
  Activity: Non-Toxic
[3]
  Drug metabolism: 20.5 pmol
[4]
  Drug metabolism: 2.4 pmol
[5]; intestinal S9 fractions
  half-life at 2 µM: 0.4 h
Hepatitis C virus [6]; [32]
  EC50: 580 to 590 nM
Hepatitis C virus [7]; Hepatitis C virus, genotype 4a, Huh-7
  EC50: 100 nM
[8]
  half-life at 2 µM: > 13.2 h
Hepatitis C virus [9]; Hepatitis C virus, subtype 1a, Huh-7
  EC50: 370 nM
[10]
  hepatic extraction ratio at 2 µM: 0.83
[11]; liver S9 fractions, read-out: ERH
  hepatic extraction ratio at 2 µM: 0.76
[12]
  half-life at 2 µM: 2.23 h

## C[C@@]1(F)[C@H](O)[C@@H](COP(=O)(O)OP(=O)(O)OP(=O)(O)O)O[C@H]1c1cnc2c(N)ncnn12
[13]
  Activity: 0.04%
[14]
  IC50: > 200000 nM
[15]
  IC50: > 200000 nM
[16]
  fold change (FC): 5.9
[17]
  IC50: > 200000 nM
DNA polymerase beta
  IC50: > 200000 nM
Hepatitis C virus [6]; [32]
  EC50: > 89000 nM
[18]
  IC50: 150 nM

## CCOC(=O)[C@H](C)NP(=O)(OC[C@H]1O[C@@H](c2ccc3c(N)ncnn23)[C@](C)(F)[C@@H]1O)Oc1ccccc1 (stereo partly drawn)
[19]
  Drug metabolism: < 0.137 pmol
Hepatitis C virus [6]; [32]
  EC50: > 89000 nM
[20]
  Drug metabolism: Metabolite_Detected
[21]
  Drug metabolism: Metabolite_Notdetected

## CCOC(=O)[C@H](C)NP(=O)(OC[C@H]1O[C@@](C#N)(c2ccc3c(N)ncnn23)[C@](C)(F)[C@@H]1O)Oc1ccccc1 (stereo partly drawn)
[22]
  Drug metabolism: 3.3 pmol
Huh-7
  Activity: Non-Toxic
[23]
  Drug metabolism: 5.8 pmol
[24]
  Drug metabolism: 1.6 pmol
Hepatitis C virus [6]; [32]
  EC50: 3240 nM

## CC(C)OC(=O)C1(NP(=O)(OC[C@H]2O[C@@H](c3cnc4c(N)ncnn34)[C@](C)(F)[C@@H]2O)Oc2ccccc2)CCC1 (stereo in doubt; 53)
Rattus norvegicus [25]
  Activity: Dose-dependent effect
Plasma
  t1/2: 9.1 h
Rhesus monkey
  Activity: Non-Toxic
[26]
  permeability: 1.7 ×10⁻⁶ cm/s
[5]; s9, 2 µM, 2 µM
  t1/2: 1.65 h
Hepatitis C virus [6]
  EC50: 3000 nM
Hepatitis C virus [7]
  EC50: 440 nM
[8]; 2 µM
  t1/2: 3.63 h
Hepatitis C virus [9]
  EC50: 800 nM
Liver
  ERH: 76%
[27]
  permeability: 9.3 ×10⁻⁶ cm/s
[11]; s9, 2 µM, 2 µM
  ERH: 90%
Rattus norvegicus [28]
  Activity: Non-Toxic

## CCOC(=O)[C@H](C)N[P@@](=O)(O)OC[C@H]1O[C@@](C#N)(c2ccc3c(N)ncnn23)[C@](C)(O)[C@@H]1O
[29]
  Drug metabolism: 26 pmol
[30]
  Drug metabolism: 83 pmol
Huh-7
  Activity: Non-Toxic
Hepatitis C virus [6]; [32]
  EC50: 1450 nM
[31]
  Drug metabolism: 117 pmol
